In ChEMBL document CHEMBL1128676, “Phosphonates and phosphinates: novel leaving groups for benzisothiazolone inhibitors of human leukocyte elastase” (J Med Chem, 1995):

Test system: Cricetinae gen. sp.
Experiment: In vivo inhibitory activity of 10 mg/kg compound administered intravenously against Human leukocyte elastase induced hemorrhage in hamster
Format: functional, Cricetulus griseus
Conditions: route intravenous
In short: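 Hamster elastase-induced pulmonary hemorrhage model: 10 mg/kg given intravenously 1 min before intratracheal human leukocyte elastase (25 μg). Result expressed as % inhibition of HLE activity, mean ± error.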

SMILES	inhibition in vivo at 10 mg/kg [%]
CCOP(=O)(OCC)OCN1C(=O)c2c(C(C)C)cccc2S1(=O)=O	84
CCOP(=O)(OCC)OCN1C(=O)c2c(C(C)C)cc(OC)cc2S1(=O)=O	92

Target: T1, Neutrophil elastase (Homo sapiens, UniProt P08246)
T1 sequence (P08246 whole entry): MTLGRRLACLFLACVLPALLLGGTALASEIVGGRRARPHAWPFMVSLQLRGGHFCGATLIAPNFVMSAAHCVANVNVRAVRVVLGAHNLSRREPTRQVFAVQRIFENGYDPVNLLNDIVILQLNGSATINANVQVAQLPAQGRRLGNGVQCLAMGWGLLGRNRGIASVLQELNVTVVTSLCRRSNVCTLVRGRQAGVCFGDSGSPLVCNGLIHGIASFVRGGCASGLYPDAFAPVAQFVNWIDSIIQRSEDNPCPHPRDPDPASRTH
Experiment: Inhibitory activity against Human leukocyte elastase was determined
Conditions: not given
In short: (§1)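 Human leukocyte elastase inhibition measured in vitro at pH 7.8. Kinetic constants reported as k_inact (M⁻¹ s⁻¹), k_react (s⁻¹) and K_i* (nM).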

SMILES	Ki [nM]
O=C1c2ccccc2S(=O)(=O)N1COP(=O)(OCc1ccccc1)OCc1ccccc1	20.5
O=C1c2ccccc2S(=O)(=O)N1COP(=O)(Oc1ccccc1)Oc1ccccc1	6.5
CCOP(=O)(OCC)OCN1C(=O)c2ccccc2S1(=O)=O	60
O=C1c2ccccc2S(=O)(=O)N1COP(=O)(c1ccccc1)c1ccccc1	30
COP(=O)(OC)OCN1C(=O)c2ccccc2S1(=O)=O	100
CCCCOP(=O)(OCCCC)OCN1C(=O)c2ccccc2S1(=O)=O	17
CCCCP(=O)(CCCC)OCN1C(=O)c2ccccc2S1(=O)=O	24

Target: T2, Neutrophil elastase (Homo sapiens) (UniProt P08246)
T2 sequence (whole entry): T1 sequence (P08246 whole entry)
Experiment: Inhibitory activity against Human leukocyte elastase as kinetic constant for inhibition (inactivation)
Conditions: not given
In short: as §1

SMILES	K inact [M⁻¹ s⁻¹]
O=C1c2ccccc2S(=O)(=O)N1COP(=O)(OCc1ccccc1)OCc1ccccc1	4100
O=C1c2ccccc2S(=O)(=O)N1COP(=O)(Oc1ccccc1)Oc1ccccc1	11000
CCOP(=O)(OCC)OCN1C(=O)c2ccccc2S1(=O)=O	1100
CCOP(=O)(OCC)OCN1C(=O)c2c(C(C)C)cccc2S1(=O)=O	530000
O=C1c2ccccc2S(=O)(=O)N1COP(=O)(c1ccccc1)c1ccccc1	1900
COP(=O)(OC)OCN1C(=O)c2ccccc2S1(=O)=O	800
CCCCOP(=O)(OCCCC)OCN1C(=O)c2ccccc2S1(=O)=O	4800
CCCCP(=O)(CCCC)OCN1C(=O)c2ccccc2S1(=O)=O	2300
CCOP(=O)(OCC)OCN1C(=O)c2c(C(C)CC)cccc2S1(=O)=O (stereo not drawn)	800000
CCOP(=O)(OCC)OCN1C(=O)c2c(C(C)C)cc(OC)cc2S1(=O)=O	343000
CCOP(=O)(OCC)OCN1C(=O)c2c(C(C)C)cc(O)cc2S1(=O)=O	3300

Test system: not listed separately
Experiment: Acid dissociation constant was determined
Format: ADME
Conditions: not given

SMILES	pKa
O=C1c2ccccc2S(=O)(=O)N1COP(=O)(OCc1ccccc1)OCc1ccccc1	2.26
O=C1c2ccccc2S(=O)(=O)N1COP(=O)(Oc1ccccc1)Oc1ccccc1	1.91
CCOP(=O)(OCC)OCN1C(=O)c2ccccc2S1(=O)=O	2.5
O=C1c2ccccc2S(=O)(=O)N1COP(=O)(c1ccccc1)c1ccccc1	3.34
COP(=O)(OC)OCN1C(=O)c2ccccc2S1(=O)=O	2.56
CCCCOP(=O)(OCCCC)OCN1C(=O)c2ccccc2S1(=O)=O	2.59

Target: T2, Neutrophil elastase (Homo sapiens)
Conditions: not given

SMILES	K inact [M⁻¹ s⁻¹]
CCOP(=O)(OCC)OCN1C(=O)c2ccccc2S1(=O)=O	1100

Target: T2, Neutrophil elastase (Homo sapiens)
Experiment: Inhibitory activity against Human leukocyte elastase was determined in vitro and expressed as kinetic constant for inhibition (reactivity)
Conditions: not given
In short: as §1

SMILES	Kreact [s⁻¹]
CCOP(=O)(OCC)OCN1C(=O)c2ccccc2S1(=O)=O	6.6e-05
CCOP(=O)(OCC)OCN1C(=O)c2c(C(C)C)cccc2S1(=O)=O	5.3e-05
CCOP(=O)(OCC)OCN1C(=O)c2c(C(C)CC)cccc2S1(=O)=O (stereo not drawn)	5.6e-05
CCOP(=O)(OCC)OCN1C(=O)c2c(C(C)C)cc(OC)cc2S1(=O)=O	1.2e-05
CCOP(=O)(OCC)OCN1C(=O)c2c(C(C)C)cc(O)cc2S1(=O)=O	1.4e-05

Target: T1, Neutrophil elastase
Experiment: In vitro inhibitory activity against Human leukocyte elastase
Conditions: not given
In short: as §1

SMILES	Ki [nM]
CCOP(=O)(OCC)OCN1C(=O)c2ccccc2S1(=O)=O	60
CCOP(=O)(OCC)OCN1C(=O)c2c(C(C)C)cccc2S1(=O)=O	0.1
CCOP(=O)(OCC)OCN1C(=O)c2c(C(C)CC)cccc2S1(=O)=O (stereo not drawn)	0.07
CCOP(=O)(OCC)OCN1C(=O)c2c(C(C)C)cc(O)cc2S1(=O)=O	4.5

Test system: Cricetinae gen. sp.
Experiment: In vivo inhibitory activity of 10 mg/kg compound administered subcutaneously against Human leukocyte elastase induced hemorrhage in hamster
Format: functional, Cricetulus griseus
Conditions: sc, route subcutaneous
In short: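 Hamsters dosed subcutaneously at 10 mg/kg, 1 min before intratracheal instillation of human leukocyte elastase (25 μg), to induce pulmonary hemorrhage. Readout is % inhibition of in vivo HLE activity, mean ± error.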

SMILES	inhibition in vivo at 10 mg/kg [%]
CCOP(=O)(OCC)OCN1C(=O)c2ccccc2S1(=O)=O	56
CCOP(=O)(OCC)OCN1C(=O)c2c(C(C)CC)cccc2S1(=O)=O (stereo not drawn)	83
